Experimental data reported in ChEMBL document CHEMBL1137591, “Identification of a potent and stable antiproliferative agent by the prodrug formation of a thiolate histone deacetylase inhibitor” (Bioorg Med Chem Lett, 2007).

What was measured:
[1] = system: NCI-H460; assay: Inhibition of NCI-H460 cell proliferation (mean); type: functional, cell-based; settings: Homo sapiens
Procedure, shortened: (§1)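 Cells were seeded at 1500 per well and held 24 h at 37 °C. They were then exposed for 48 h to a range of compound concentrations in RPMI-1640 with 10% FBS at 37 °C and 5% CO2. Staining used 0.5 mg/mL methylene blue for 30 min at room temperature. Dye was dissolved in 3% aqueous HCl and absorbance read at 660 nm. EC50 values are means of at least two experiments.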

[2] = molecular target: Histone deacetylase 1 (Homo sapiens, UniProt Q13547); assay: Inhibition of HDAC1
[3] = system: MDA-MB-231; assay: Inhibition of MDA-MB-231 cell proliferation (mean of two experiments); type: functional, cell-based, Homo sapiens; procedure, shortened: as §1
[4] = system: DLD-1; assay: Inhibition of DLD-1 cell proliferation (mean); type: functional, cell-based; settings: Homo sapiens; procedure, shortened: as §1
[5] = system: Malme-3M; assay: Inhibition of MALME-3M cell proliferation (mean); type: functional, cell-based; settings: Homo sapiens; procedure, shortened: as §1
[6] = system: A498; assay: Inhibition of A498 cell proliferation (mean); type: functional, cell-based; settings: Homo sapiens; procedure, shortened: as §1
[7] = system: PC-3; assay: Inhibition of PC-3 cell proliferation (mean); type: functional, cell-based; settings: Homo sapiens; procedure, shortened: as §1
[8] = system: HCT-116; assay: Inhibition of HCT116 cell proliferation (mean); type: functional, cell-based; settings: Homo sapiens; procedure, shortened: as §1
[9] = system: T47D; assay: Inhibition of T-47D cell proliferation (mean of two experiments); type: functional, cell-based; settings: Homo sapiens; procedure, shortened: as §1
[10] = Stability (mean % remaining) in human plasma after incubation at 37 °C for 8h; type: ADME, cell-free; settings: read-out: %R
Procedure, shortened: (§2)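 Compounds were incubated in human plasma with sampling at 0, 2, 4, 8 and 24 h. The percentage of intact compound remaining was measured at each point. Values are means of at least three experiments.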

[11] = Stability (mean % remaining) in human plasma after incubation at 37 °C for 0h; type: ADME; settings: read-out: %R; procedure, shortened: as §2
[12] = Stability (mean % remaining) in human plasma after incubation at 37 °C for 24h; type: ADME, cell-free; settings: read-out: %R; procedure, shortened: as §2
[13] = Stability (mean % remaining) in human plasma after incubation at 37 °C for 2h; type: ADME, cell-free; settings: read-out: %R; procedure, shortened: as §2
[14] = Stability (mean % remaining) in human plasma after incubation at 37 °C for 4h; type: ADME, cell-free; settings: read-out: %R; procedure, shortened: as §2

Histone deacetylase 1, sequence (Q13547 whole entry): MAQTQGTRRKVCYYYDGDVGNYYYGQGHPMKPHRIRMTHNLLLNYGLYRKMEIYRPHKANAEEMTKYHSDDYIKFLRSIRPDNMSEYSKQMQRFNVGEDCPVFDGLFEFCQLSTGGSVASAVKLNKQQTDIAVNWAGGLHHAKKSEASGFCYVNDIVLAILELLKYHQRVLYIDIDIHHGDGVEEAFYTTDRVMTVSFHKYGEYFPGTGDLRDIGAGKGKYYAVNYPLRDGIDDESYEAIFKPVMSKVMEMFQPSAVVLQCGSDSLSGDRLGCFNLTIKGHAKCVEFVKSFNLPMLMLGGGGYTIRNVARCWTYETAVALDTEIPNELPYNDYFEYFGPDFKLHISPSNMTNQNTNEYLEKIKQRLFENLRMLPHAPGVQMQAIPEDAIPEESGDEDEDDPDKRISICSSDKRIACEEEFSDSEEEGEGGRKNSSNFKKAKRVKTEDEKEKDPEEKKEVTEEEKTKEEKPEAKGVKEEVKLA

Structure (SMILES) | EC50 [1] [µM] | IC50 [2] [µM] | EC50 ([3]; Homo sapiens, MDA-MB-231) [µM] | EC50 [4] [µM] | EC50 [7] [µM] | EC50 [8] [µM] | EC50 ([3]; mda-mb-231) [µM] | EC50 [9] [µM] | remaining at 8 h [10] [%] | remaining at 0 h [11] [%] | remaining at 24 h [12] [%] | remaining at 2 h [13] [%] | remaining at 4 h [14] [%] | EC50 [5] [µM] | EC50 [6] [µM]
O=C(CCCCCCS)Nc1nc(-c2ccccc2)cs1 | 7.6 | 0.048 | > 20 | – | – | – | – | – | – | – | – | – | – | – | –
O=C(CCCCCCSC(=O)C(Cc1ccccc1)Cc1ccccc1)Nc1nc(-c2ccccc2)cs1 | > 20 | – | > 20 | – | – | – | – | – | – | – | – | – | – | – | –
COC(C(=O)SCCCCCCC(=O)Nc1nc(-c2ccccc2)cs1)c1ccccc1 (stereo unspecified) | 11 | – | > 20 | – | – | – | – | – | – | – | – | – | – | – | –
CC(C(=O)SCCCCCCC(=O)Nc1nc(-c2ccccc2)cs1)c1ccccc1 (stereo unspecified) | 3.2 | – | > 20 | 86 | 37 | 23 | 27 | > 100 | – | – | – | – | – | 33 | 26
CC(C)C(=O)SCCCCCCC(=O)Nc1nc(-c2ccccc2)cs1 | 2.1 | – | 4.4 | 2.3 | 9.5 | 1.3 | – | 8.3 | 63 | 100 | 49 | 86 | 71 | 4.3 | 6.8

Further lines, with some results ahead:

EC50 [1] [µM] | IC50 [2] [µM] | EC50 ([3]; Homo sapiens, MDA-MB-231) [µM] | EC50 [4] [µM] | EC50 [7] [µM] | EC50 [8] [µM] | EC50 ([3]; mda-mb-231) [µM] | EC50 [9] [µM] | remaining at 8 h [10] [%] | remaining at 0 h [11] [%] | remaining at 24 h [12] [%] | remaining at 2 h [13] [%] | remaining at 4 h [14] [%] | Structure (SMILES) | EC50 [5] [µM] | EC50 [6] [µM]
3.2 | – | 3.1 | – | 9.9 | 0.75 | – | – | – | – | – | – | – | C[C@H](Cc1ccccc1)C(=O)SCCCCCCC(=O)Nc1nc(-c2ccccc2)cs1 | – | –
3 | – | 4 | – | 4.4 | 0.62 | – | – | – | – | – | – | – | C[C@@H](Cc1ccccc1)C(=O)SCCCCCCC(=O)Nc1nc(-c2ccccc2)cs1 | – | –
1.5 | > 100 | 1.9 | 1.8 | 3.2 | 1.2 | – | 4.3 | 99 | 100 | 100 | 100 | 99 | CC(Cc1ccccc1)C(=O)SCCCCCCC(=O)Nc1nc(-c2ccccc2)cs1 (stereo unspecified) | 3 | 2.6
